# Mot1-301 SUMO: yeast Mot1-301 growth rescue at high temperature, primary screen, SUMOylation pathway inhibitor project, S. cerevisiae, ATP luminescence, 38.5C | S. cerevisiae Mot1-301 growth rescue; percent above DMSO median, 100 means doubled | growth rescue, % at 18.8 µM | hit rate 1% among 320,000 | AID 2716, 2010;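 active means every valid replicate shows activation above 250% relative to neutral control wells; inactive means the rest, any valid replicate at or below 250%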;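 further: OY570 slx delta 5 strain wells were the positive control but not used for scaling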
# hERG rescue: hERG rescue from dofetilide block, primary screen, cell-based, CHO-hERG, FluxOR thallium flux, dofetilide IC70 | Voltage-gated inwardly rectifying potassium channel KCNH2 (Homo sapiens), Q12809 | dofetilide IC70 present | activation (rescue from dofetilide block), less the hit threshold, % at 10 µM | hit rate 0.51% among 310,000 | AID 1511, 2009;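 active means activation above the mean of controls blocked by dofetilide plus 5 SD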;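 further: thallium influx through hERG after potassium depolarization seen as dye fluorescence rise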
# AI-2 QS modul: Vibrio harveyi AI-2 quorum sensing modulators, primary screen, JMH597 strain, luminescence/OD600 ratio; hit rate 0.4% among 300,000; Vibrio harveyi JMH597 AI-2 luminescence/OD600 ratio, 9 h; stronger effect = lower value; strain lacks LuxN and CqsS sensors; 0 = neutral-control median; activity change, % at 7.5 µM; in the data active means activity change below about -75%, passing the limit was not always enough; inconclusive means no clear call, values can overlap the other calls;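 further: luminescence divided by OD600 gain over 9 h not by final OD600 alone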
# KCNQ1 inh: inhibitors of human KCNQ1 channel, primary screen, cell-based, thallium flux, high-throughput. CHO-K1 KCNQ1, FluxOR thallium flux fluorescence; stronger effect = higher value. B-score at 10 µM. hit rate 1.3% among 310,000;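 active means compounds whose thallium flux B-score, printed positive for inhibition, exceeds three library SD while starting fluorescence stays within three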;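 further: channel opened by potassium depolarization with thallium stimulus after 20 min compound exposure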
# Target sequence (P51787 whole entry, looked up): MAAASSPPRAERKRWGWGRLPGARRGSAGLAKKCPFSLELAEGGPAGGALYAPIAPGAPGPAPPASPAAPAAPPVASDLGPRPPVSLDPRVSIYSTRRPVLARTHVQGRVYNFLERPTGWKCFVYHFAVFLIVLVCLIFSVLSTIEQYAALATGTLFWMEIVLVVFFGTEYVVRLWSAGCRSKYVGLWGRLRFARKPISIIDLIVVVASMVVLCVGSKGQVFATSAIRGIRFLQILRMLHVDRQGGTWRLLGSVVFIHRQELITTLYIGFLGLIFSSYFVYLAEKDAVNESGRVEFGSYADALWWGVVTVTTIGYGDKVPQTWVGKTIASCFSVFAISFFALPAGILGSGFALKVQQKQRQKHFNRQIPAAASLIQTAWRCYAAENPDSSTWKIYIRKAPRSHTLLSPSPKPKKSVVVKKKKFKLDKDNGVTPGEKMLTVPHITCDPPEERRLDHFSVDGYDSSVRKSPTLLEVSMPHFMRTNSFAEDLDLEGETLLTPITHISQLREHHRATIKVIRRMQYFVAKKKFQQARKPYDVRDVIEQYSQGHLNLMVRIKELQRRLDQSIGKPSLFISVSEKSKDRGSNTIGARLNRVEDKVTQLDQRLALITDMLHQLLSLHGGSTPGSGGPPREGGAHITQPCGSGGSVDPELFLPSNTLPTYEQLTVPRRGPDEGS
# KCNQ1 act: potentiators or activators of KCNQ1 channel, primary screen, cell-based, thallium flux, high-throughput; Potassium voltage-gated channel subfamily KQT member 1 (Homo sapiens), P51787; hit rate 0.35% among 310,000; AID 2648, 2010; B-score at 10 µM; CHO-K1 KCNQ1, thallium flux FluxOR fluorescence; stronger effect = higher value;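 active means fluorescence ratio B-score, a plate-corrected score, at least three library SD, with initial intensity B-score within 5 SD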
#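 Assay system: CHO-K1 cells stably expressing KCNQ1; Medium: assay buffer with matched DMSO; Also added: K+/Tl+ depolarizing stimulus; Dosing: single dose; Timing: dye 90 min, compound 20 min, room temperature; Measured by: kinetic FluxOR thallium fluorescence, 10-s 1-Hz baseline, 110-s post-stimulus read; Read-out: peak-minus-minimum fluorescence over initial fluorescence, negative-control normalized, B-scored.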
# Cl transport mod: KCC2 cotransporter modulators, thallium flux, primary screen, cell-based, HEK293 KCC2, FluoZin-2 fluorescence, MLSMR | Solute carrier family 12 member 5 (Homo sapiens), Q9H2X9 | KCC2 cells, thallium flux FluoZin-2 fluorescence | B-score of Tl+ flux slope (higher = more flux/activation; lower = inhibition) at 10 µM | hit rate 2.2% among 190,000;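 active means thallium flux slope and its plate-corrected score both differing from the plate sample mean at a set confidence after two filtering rounds, in either direction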;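 further: slope of fluorescence scaled to starting intensity during 10 to 20 s after thallium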
# KCC2 secondary: KCC2 modulators in sodium-free buffer, confirmation, cell-based, HEK293 KCC2, thallium flux, secondary assay | shares compounds with Cl transport mod | FluoZin2 fluorescence; stronger effect = higher value | normalised thallium flux (F/F0 slope) at 10 µM | hit rate 15% among 3,700 | AID 1713, 2009;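 active means thallium flux slope above the same plate's solvent-only control mean plus 3 SD; inconclusive means the two replicate wells disagree; inactive means no significant difference from solvent-only control wells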
# KCC2 bumet counter: thallium flux persisting under bumetanide in KCC2 cells, confirmation, counter-screen for KCC2 modulator project, cell-based, HEK293 KCC2, FluoZin2, secondary assay 3; shares compounds with Cl transport mod; HEK293-KCC2 + bumetanide/ouabain; stronger effect = higher value; normalized thallium flux at 10 µM; hit rate 49% among 3,700; AID 1714, 2009;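 active means thallium entry rate above the same plate's blocked-transporter control wells by more than 3 SD; inconclusive means the two repeat wells disagree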;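 further: raw slope of fluorescence over initial fluorescence between 10 and 20 s after thallium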
# KCC2 secondary2: KCC2 modulators without ouabain present, confirmation, cell-based, HEK293 KCC2, thallium flux, FluoZin2, secondary assay 2; AID 1715, 2009; normalized thallium flux at 10 µM; thallium flux FluoZin2 fluorescence; actives lie on both sides; F/F0 rise rate, 10–20 s post-thallium; shares compounds with Cl transport mod; hit rate 23% among 3,700;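 active means thallium flux slope more than 3 SD above or below the plate's solvent-only control mean, mostly below; inconclusive means the two repeat wells disagreed; inactive means no significant shift from solvent-only controls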;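 further: raw slope with 0.1% DMSO as baseline and bumetanide as block control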
# HEK counter1: thallium flux modulation in parental HEK cells, confirmation, counter-screen for KCC2 modulator project, cell-based, counterscreen 1; shares compounds with Cl transport mod; HEK293 parental cells, thallium flux FluoZin2, ouabain; baseline-ratio fluorescence slope, 10–20 s after thallium; thallium flux rate (normalised fluorescence) at 10 µM; hit rate 46% among 3,700; AID 1716, 2009;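 active means thallium flux rate significantly above the same plate's solvent-only control wells, beyond their mean plus 3 SD; inconclusive means the two replicate wells gave conflicting results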
# KCC2 retest ouab: KCC2 inhibitors and activators, ouabain retest, confirmation, HEK-KCC2 cells; raw Tl+ flux slope (below DMSO = inhibition, above = activation) at 10 µM; shares compounds with Cl transport mod; HEK293-KCC2, thallium flux FluoZin2 fluorescence; bidirectional: low = inhibitor, high = activator; hit rate 48% among 3,700;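 active means thallium flux slope beyond 3 SD from same-plate DMSO control mean in most replicates, usually higher, sometimes lower; inconclusive means repeat tests gave conflicting results; inactive means no significant difference from controls in most replicates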;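 further: slope of initial-normalized fluorescence between seconds 10 and 20 after thallium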
# HEK293 Tl flux2: native HEK Tl+ uptake effects, second counter-screen – HEK cells, counterscreen 2, counter-screen for KCC2 modulator project, confirmation; HEK293 parental, thallium flux FluoZin-2 fluorescence slope; hit rate 33% among 3,700; thallium flux slope at 10 µM; shares compounds with Cl transport mod; AID 1718, 2009;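 active means thallium flux slope above the same plate's solvent-control mean plus 3 SD in both duplicate wells; inconclusive means duplicate wells that disagreed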;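 further: run without ouabain in cells lacking the KCC2 cotransporter; slope of fluorescence scaled to its starting value between 10 and 20 s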
# Numbers without * were called inactive; i = inactive; ? = inconclusive; . = not tested or not shown. Sampled rows, rich in hits. Any-hit rate of the full collection: about 4.2%.
SMILES,Mot1-301 SUMO,hERG rescue,AI-2 QS modul,KCNQ1 inh,KCNQ1 act,Cl transport mod,KCC2 secondary,KCC2 bumet counter,KCC2 secondary2,HEK counter1,KCC2 retest ouab,HEK293 Tl flux2
Cc1cccc(NC(=O)/C(C#N)=C/c2ccc(Cl)cc2)n1,-4.1,-0.7,16.0,i,i,.,.,.,.,.,.,.
CCN(CC)CCN1C(=O)C(=O)/C(=C(/O)c2ccc(OC)cc2)C1c1ccco1 (configuration not stated),137.0,-6.5,21.5,i,i,8.68*,0.00608,0.00574*,0.0307,?,0.0202,?
CN(C)C(=S)NC(=O)c1cccc(Cl)c1,71.4,-0.3,18.4,i,i,21.2*,0.00713,0.0368*,0.0335,0.0251*,0.0356*,0.022*
O=C(COC(=O)c1cc([N+](=O)[O-])ccc1NCCO)c1ccc(Cl)cc1,2.7,-5.7,0.9,i,i,-1.5,.,.,.,.,.,.
Cc1cccc(C(=O)N/N=C/c2cc(Br)c(Br)o2)c1,.,-6.7,23.5,i,i,0.061,0.009,0.0165*,0.0325,0.00912*,?,0.0094
COc1cccc(/C=N/NC(=O)NC2CCCCC2)c1O,2.6,-8.2,3.5,i,i,.,.,.,.,.,.,.
COc1ccc(/C=N\Nc2ccc([N+](=O)[O-])cc2[N+](=O)[O-])c(C(=O)O)c1OC,7.6,-4.4,21.8,i,i,0.914,.,.,.,.,.,.
O=C(CSc1ccc(-c2ccccc2)nn1)Nc1ccc2c(c1)OCCO2,23.1,-11.2,18.9,i,i,-6.19*,0.00801,0.00489,0.0222*,0.00642,0.014*,0.00975
C/C(=N\NC(=O)c1ccc(Cl)c(Cl)c1)c1ccc(Br)s1,-3.8,-8.0,29.7,i,i,7.17*,0.00755,0.00897*,0.0359,0.0225*,0.0253*,0.0169*
CC(C)C(=O)N1CCN(c2ccccc2NC(=S)NC(=O)c2cccs2)CC1,-15.3,-4.6,22.6,i,i,2.8,0.00633,0.00859*,0.0279,0.0091*,0.0186,?
Cc1cc(Br)ccc1OCC(=O)NNC(=O)c1cnccn1,2.3,-1.6,61.4,i,i,8.78*,0.017,0.027*,?,0.0222*,0.0281*,0.0236*
CCOC(=O)C1=NN(C(=O)c2cccc(Br)c2)C(O)(C(C)(C)C)C1 (configuration not stated),56.0,50.7*,18.9,i,66*,107*,0.0481*,0.126*,0.052*,?,0.0989*,0.0394*
CCOC(=O)CN1C(=O)N[C@@H](CCc2ccccc2)[C@H](C(C)=O)[C@H]1C,316.6,-8.0,4.6,i,i,.,.,.,.,.,.,.
CCOC(=O)[C@H]1[C@H]2COc3ccccc3[C@@H]2N2C(=O)CNC(=O)[C@@]12C,0.3,.,.,.,.,.,.,.,.,.,.,.
O=S(=O)(Nc1ccc2ccccc2n1)c1ccccc1,-10.8,-0.8,8.1,i,i,.,.,.,.,.,.,.
CC(=O)Nc1cccc(C(=O)N/N=C/c2ccc(C)o2)c1,-14.9,-2.5,37.1,i,i,-0.443,.,.,.,.,.,.
Cc1noc(/C=C/c2ccco2)c1S(=O)(=O)N1CCC(C(=O)N2CCc3ccccc3C2)CC1,113.2,-14.2,25.7,i,i,-0.535,0.00543,0.00457,0.0264*,0.00719,?,0.0102
O=C1CCCc2c1nc(-c1ccc([N+](=O)[O-])cc1)n2O,-8.9,-1.4,23.5,i,i,0.653,.,.,.,.,.,.
C(=C\c1ccccc1)/CN1CCN(Cc2ccc3c(c2)OCCO3)CC1,.,-11.1,25.3,i,i,3.39*,0.00827,0.00497,0.0347,0.00801,0.0213,0.0109
CC(/C=C/c1ccco1)=N\NC(=O)c1cc(Cl)ccc1O,32.4,-3.0,27.7,i,i,13.1*,0.0156*,0.0259*,0.0392,?,0.0324*,0.0105
CCCCOC(=O)n1c(=O)oc2ccccc21,36.7,-7.4,7.7,i,i,-4.28*,0.0117*,0.00577,0.0362,0.00709,0.0214,0.0106
CNC(=S)N(Cc1cc2cc(OC)c(OC)cc2[nH]c1=O)C1CCCC1,-4.0,-7.7,35.9,i,i,-4.24*,0.00937,0.00612,0.0314,?,0.0186,0.00978
COc1ccc(Cc2nnc(NCCO)[nH]c2=O)cc1OC,1.2,-2.1,9.0,i,i,.,.,.,.,.,.,.
COc1ccc(CN2CCSc3sccc3C2=O)cc1,21.9,-4.6,14.5,i,i,.,.,.,.,.,.,.
CCC(=O)c1ccc(OCc2ccc(C(=O)c3ccccc3)cc2)cc1,-18.2,-15.6,26.3,i,i,1.79,.,.,.,.,.,.
CC(C)OCCCn1c(-c2ccc(Br)cc2)c[nH]c1=S,-18.0,-4.8,14.9,i,i,9.46*,0.0094,0.0435*,0.0357,0.0201*,0.0399*,0.013*
